Results from ChEMBL document CHEMBL3244396, “Synthesis and antileukemic activity of 5-substituted 2,3-dihydro-6,7-bis(hydroxymethyl)-1H-pyrrolizine diesters” (J Med Chem, 1977).

What was measured:
[1] = test system: L1210; assay: Antileukemic activity against mouse L1210 cells allografted in female BDF1 mouse assessed as host mean survival time at 12.5 mg/kg, ip administered daily for 9 days as Klucel suspension starting 24 hrs after tumor inoculation relative to control; type: functional; details: route intraperitoneal
How it was run: (§1)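 L1210 leukemia given as an ascitic fluid cell inoculum, ip, to mice of the strain and sex in each line. Test material was given ip for nine daily doses starting 24 h after inoculation, in a Klucel (hydroxypropylcellulose) suspension. Read-out is mean survival time as %T/C versus controls, with >125 taken as significant.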

[2] = Cytotoxicity against human 9KB cells treated as ethanol solution; type: functional; details: read-out: ED50 (the source's name)
How it was run: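 Compound applied as an ethanol solution; activity read out as ED50 under the general screening protocol.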

[3] = test system: Mus musculus; assay: Toxicity in female BDF1 mouse allografted with mouse L1210 cells assessed as animal survival at 12.5 mg/kg, ip administered daily for 9 days as Klucel suspension starting 24 hrs after tumor inoculation measured on fifth day; type: organism-based; design: dose 12.5 mg/kg, route intraperitoneal; details: in vivo
How it was run: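 Female BDF1 mice bearing ip ascitic L1210 inoculum got nine daily ip doses in a Klucel suspension, starting 24 h after tumor inoculation. Toxicity was scored as toxicity-day survivors out of the group, recorded on the fifth day. Animal weight difference (T − C) was also tabulated.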

[4] = test system: P388; assay: Antitumor activity against mouse P388 cells allografted in male CDF1 mouse assessed as change in body weight at 25 mg/kg, ip administered daily for 9 days as Klucel suspension starting 24 hrs after tumor inoculation; type: functional; details: route intraperitoneal
How it was run: (§2)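 Ascitic fluid carrying P388 cells was inoculated ip. Compound was given ip in nine daily doses, starting 24 h after inoculation, in Klucel (hydroxypropylcellulose) suspension or in saline with Tween-80. Body-weight difference (treated minus control) was recorded on day 5. Survival was scored as %T/C of median survival time, and 30-day survival counted as cure.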

[5] = test system: L1210; assay: Antileukemic activity against mouse L1210 cells allografted in male CDF1 mouse assessed as change in body weight at 200 mg/kg, ip administered daily for 9 days as Klucel suspension starting 24 hrs after tumor inoculation; type: functional; details: route intraperitoneal
How it was run: (§3)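 Ascitic fluid carrying L1210 cells was inoculated ip. Compound was given ip as a Klucel (hydroxypropylcellulose) suspension in nine daily doses, starting 24 h after inoculation. Body-weight difference (treated minus control) was recorded on day 5. Survival was scored as %T/C of mean survival time.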

[6] = test system: L1210; assay: Antileukemic activity against mouse L1210 cells allografted in male CDF1 mouse assessed as host mean survival time at 200 mg/kg, ip administered daily for 9 days as Klucel suspension starting 24 hrs after tumor inoculation relative to control; type: functional; details: route intraperitoneal; how it was run: as §1
[7] = test system: P388; assay: Antitumor activity against mouse P388 cells allografted in male CDF1 mouse assessed as disease cures by measuring 30-days host survival at 12.5 mg/kg, ip administered daily for 9 days as Klucel suspension starting 24 hrs after tumor inoculation relative to control; type: functional; details: route intraperitoneal
How it was run: (§4)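 P388 leukemia given as an ascitic fluid cell inoculum, ip, to mice of the strain and sex in each line. Nine daily ip doses were given in a Klucel (hydroxypropylcellulose) suspension, starting 24 h after inoculation. Read-out is median survival time as %T/C, with >125 taken as significant; a "cure" means 30-day survival.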

[8] = test system: L1210; assay: Antileukemic activity against mouse L1210 cells allografted in male CDF1 mouse assessed as host mean survival time at 100 mg/kg, ip administered daily for 9 days as Klucel suspension starting 24 hrs after tumor inoculation relative to control; type: functional; details: route intraperitoneal; how it was run: as §1
[9] = test system: Mus musculus; assay: Toxicity in male CDF1 mouse allografted with mouse L1210 cells assessed as animal survival at 100 mg/kg, ip administered daily for 9 days as Klucel suspension starting 24 hrs after tumor inoculation measured on fifth day; type: organism-based; design: dose 100 mg/kg, route intraperitoneal; details: in vivo
How it was run: (§5)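 L1210 leukemia passaged as ascitic fluid and inoculated ip. Test agent given ip as a Klucel (hydroxypropylcellulose) suspension, nine daily doses starting 24 h after tumor inoculation. Acute toxicity read as toxicity-day survivors per group (out of 6), recorded on day 5. Animal weight difference T − C was also recorded. Follows NCI screening protocols.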

[10] = test system: L1210; assay: Antileukemic activity against mouse L1210 cells allografted in female BDF1 mouse assessed as host mean survival time at 50 mg/kg, ip administered daily for 9 days as Klucel suspension starting 24 hrs after tumor inoculation relative to control; type: functional; details: route intraperitoneal; how it was run: as §1
[11] = test system: Mus musculus; assay: Toxicity in female BDF1 mouse allografted with mouse L1210 cells assessed as animal survival at 25 mg/kg, ip administered daily for 9 days as Klucel suspension starting 24 hrs after tumor inoculation measured on fifth day; type: organism-based; design: dose 25 mg/kg, route intraperitoneal; details: in vivo; how it was run: as §5
[12] = test system: P388; assay: Antitumor activity against mouse P388 cells allografted in male CDF1 mouse assessed as change in body weight at 100 mg/kg, ip administered daily for 9 days as Klucel suspension starting 24 hrs after tumor inoculation; type: functional; details: route intraperitoneal; how it was run: as §2
[13] = test system: Mus musculus; assay: Toxicity in female BDF1 mouse allografted with mouse L1210 cells assessed as animal survival at 50 mg/kg, ip administered daily for 9 days as Klucel suspension starting 24 hrs after tumor inoculation measured on fifth day; type: organism-based; design: dose 50 mg/kg, route intraperitoneal; details: in vivo; how it was run: as §5
[14] = test system: P388; assay: Antitumor activity against mouse P388 cells allografted in male CDF1 mouse assessed as disease cures by measuring 30-days host survival at 50 mg/kg, ip administered daily for 9 days as Klucel suspension starting 24 hrs after tumor inoculation relative to control; type: functional; details: route intraperitoneal; how it was run: as §4
[15] = test system: P388; assay: Antitumor activity against mouse P388 cells allografted in male CDF1 mouse assessed as disease cures by measuring 30-days host survival at 100 mg/kg, ip administered daily for 9 days as Klucel suspension starting 24 hrs after tumor inoculation relative to control; type: functional; details: route intraperitoneal; how it was run: as §4
[16] = test system: Mus musculus; assay: Toxicity in male CDF1 mouse allografted with mouse L1210 cells assessed as animal survival at 200 mg/kg, ip administered daily for 9 days as Klucel suspension starting 24 hrs after tumor inoculation measured on fifth day; type: organism-based; design: dose 200 mg/kg, route intraperitoneal; details: in vivo; how it was run: as §5
[17] = test system: L1210; assay: Antileukemic activity against mouse L1210 cells allografted in female BDF1 mouse assessed as change in body weight at 12.5 mg/kg, ip administered daily for 9 days as Klucel suspension starting 24 hrs after tumor inoculation; type: functional; details: route intraperitoneal; how it was run: as §3
[18] = test system: L1210; assay: Antileukemic activity against mouse L1210 cells allografted in male CDF1 mouse assessed as change in body weight at 100 mg/kg, ip administered daily for 9 days as Klucel suspension starting 24 hrs after tumor inoculation; type: functional; details: route intraperitoneal; how it was run: as §3
[19] = test system: P388; assay: Antitumor activity against mouse P388 cells allografted in male CDF1 mouse assessed as change in body weight at 12.5 mg/kg, ip administered daily for 9 days as Klucel suspension starting 24 hrs after tumor inoculation; type: functional; details: route intraperitoneal; how it was run: as §2
[20] = test system: L1210; assay: Antileukemic activity against mouse L1210 cells allografted in female BDF1 mouse assessed as change in body weight at 50 mg/kg, ip administered daily for 9 days as Klucel suspension starting 24 hrs after tumor inoculation; type: functional; details: route intraperitoneal; how it was run: as §3
[21] = test system: P388; assay: Antitumor activity against mouse P388 cells allografted in male CDF1 mouse assessed as disease cures by measuring 30-days host survival at 25 mg/kg, ip administered daily for 9 days as Klucel suspension starting 24 hrs after tumor inoculation relative to control; type: functional; details: route intraperitoneal; how it was run: as §4
[22] = test system: Mus musculus; assay: Toxicity in male CDF1 mouse allografted with mouse P388 cells assessed as animal survival at 12.5 mg/kg, ip administered daily for 9 days as Klucel suspension starting 24 hrs after tumor inoculation; type: organism-based; design: dose 12.5 mg/kg, route intraperitoneal; details: in vivo
How it was run: (§6)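 P-388 leukemia ascitic fluid inoculated ip. Compound given ip as a suspension in Klucel (hydroxypropylcellulose), once daily for nine doses beginning 24 h post-inoculation. Acute toxicity assessed as toxicity-day survivors per group. Survival was followed up to 30 days, with 30-day survival counted as "cure". Follows NCI screening protocols.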

[23] = test system: L1210; assay: Antileukemic activity against mouse L1210 cells allografted in female BDF1 mouse assessed as host mean survival time at 25 mg/kg, ip administered daily for 9 days as Klucel suspension starting 24 hrs after tumor inoculation relative to control; type: functional; details: route intraperitoneal; how it was run: as §1
[24] = test system: P388; assay: Antitumor activity against mouse P388 cells allografted in male CDF1 mouse assessed as change in body weight at 50 mg/kg, ip administered daily for 9 days as Klucel suspension starting 24 hrs after tumor inoculation; type: functional; details: route intraperitoneal; how it was run: as §2
[25] = test system: Mus musculus; assay: Toxicity in male CDF1 mouse allografted with mouse P388 cells assessed as animal survival at 25 mg/kg, ip administered daily for 9 days as Klucel suspension starting 24 hrs after tumor inoculation; type: organism-based; design: dose 25 mg/kg, route intraperitoneal; details: in vivo; how it was run: as §6
[26] = test system: Mus musculus; assay: Toxicity in male CDF1 mouse allografted with mouse P388 cells assessed as animal survival at 50 mg/kg, ip administered daily for 9 days as Klucel suspension starting 24 hrs after tumor inoculation; type: organism-based; design: dose 50 mg/kg, route intraperitoneal; details: in vivo; how it was run: as §6
[27] = test system: L1210; assay: Antileukemic activity against mouse L1210 cells allografted in female BDF1 mouse assessed as change in body weight at 25 mg/kg, ip administered daily for 9 days as Klucel suspension starting 24 hrs after tumor inoculation; type: functional; details: route intraperitoneal; how it was run: as §3

For `CNC(=O)OCc1c(COC(=O)NC)c(-c2ccc(Cl)c(Cl)c2)n2c1CCC2`, the T/C [1] was 106%, the EC50 [2] was > 2.7 µg/mL and the Activity [3] was “Non-toxic”. The Activity [4] was -0.4 g, the Activity [5] was -4.8 g and the T/C [6] was 63%. The T/C [7] was 153%, the T/C [8] was 74% and the Activity [9] was “Non-toxic”. The T/C [10] was 124%, the Activity [11] was “Non-toxic” and the Activity [12] was -1.9 g. For the same compound, the Activity [13] was “Non-toxic”, the T/C [14] was 155% and the T/C [15] was 188%. The Activity [16] was “Non-toxic”, the Activity [17] was -1.5 g and the Activity [18] was -4.3 g. For the same compound, the Activity [19] was 1.6 g, the Activity [20] was -3 g and the T/C [21] was 160%. For the same compound, the Activity [22] was “Non-toxic”, the T/C [23] was 109% and the Activity [24] was -2.5 g. The Activity [25] was “Non-toxic”, the Activity [26] was “Non-toxic” and the Activity [27] was -1.3 g.
